Results from PubChem BioAssay.
Several values for one entry are separate records, joined by “and”; a condition that tells them apart may be missing. Identical values can stand only once. Unmarked numbers belong to inactive results. Some of the results follow. Activity calls are given as the source filed them.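 How the source made its calls, unless noted: active means mean inhibition across replicates above a set limit taken from the earlier primary screen (cut at about 21% in these data); inactive means the rest.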

biological target: Receptor-interacting serine/threonine-protein kinase 2 (Homo sapiens) (UniProt O43353); assay: NOD2-RIPK2 binding disruptors, retest, confirmation, fluorescence, CHO cells, BLA complementation, triplicate (AID 624370); settings: CCF4 FRET, at 4.98 µM, hits give high values;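 further: 0% = DMSO-only wells and the high end = clavulanate BLA-blocked wells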
Sequence (O43353 whole entry, looked up): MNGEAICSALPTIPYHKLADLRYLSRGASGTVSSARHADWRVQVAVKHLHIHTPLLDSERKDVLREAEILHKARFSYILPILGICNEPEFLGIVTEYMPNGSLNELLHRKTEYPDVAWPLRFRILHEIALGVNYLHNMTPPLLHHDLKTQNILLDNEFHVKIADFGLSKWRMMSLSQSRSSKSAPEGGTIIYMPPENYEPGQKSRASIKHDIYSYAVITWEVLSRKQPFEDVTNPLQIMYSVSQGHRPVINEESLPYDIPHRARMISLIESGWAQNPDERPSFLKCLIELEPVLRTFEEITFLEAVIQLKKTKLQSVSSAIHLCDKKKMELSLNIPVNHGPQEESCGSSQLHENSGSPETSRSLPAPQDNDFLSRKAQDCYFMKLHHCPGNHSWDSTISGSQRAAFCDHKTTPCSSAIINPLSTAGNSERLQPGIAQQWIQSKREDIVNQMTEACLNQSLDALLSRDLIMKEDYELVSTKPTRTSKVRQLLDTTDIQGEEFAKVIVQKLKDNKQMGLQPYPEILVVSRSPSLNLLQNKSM

| SMILES | inhibition |
| --- | --- |
| Cc1cccc(NC(=O)c2nc(S(=O)(=O)Cc3ccccc3)ncc2Cl)c1 | 78.4% (active) |
| O=[N+]([O-])c1ccc(N/N=C/c2ccccc2)cc1 | 17.7% |
| COC(=O)Cc1cc(=O)oc2c(C)c(O)ccc12 | 23.8% (active) |
| Cc1cccc(CS(=O)(=O)c2ncc(Cl)c(C(=O)Nc3ccc(F)cc3)n2)c1 | 82.9% (active) |
| COc1ccc(OC)c(N=Cc2c(O)[nH]c3ccccc23)c1 | 61.8% (active) |
| COc1ccc(-c2nc3cnccn3c2NC2CCCCC2)cc1-c1cccc(Cl)c1 | 39.6% (active) and 39.4% (active) |
| Oc1ccc2ccc3cccc[n+]3c2c1 | 36.5% (active) |
| COc1ccccc1CSc1ncc(-c2ccc([N+](=O)[O-])cc2)[nH]1 | 28.2% (active) |
| COc1ccc(-c2cc(C(F)(F)F)nc(S(C)(=O)=O)n2)cc1OC | 42.1% (active) |
| CNC(=S)N/N=C/c1ccc(OCc2ccccc2)c(Br)c1 | 54.2% (active) |
| Cc1cc2oc3ccc(NCCC4CCCN4C)cc3c(=O)c2cc1C (stereo not given) | 42.8% (active) |

test system: not listed separately; assay: beta-lactamase reporter inhibitors in CHO cells, confirmation, artefact control for NOD2-RIPK2 interaction inhibitor project, cell-based, CHO-K1 CMV-bla, CCF4 FRET, fluorescence (AID 624371;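 active means mean inhibition above the low-control mean inhibition plus three low-control SD, cut at about 11% in these data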;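 further: 0% = DMSO only wells and 100% = clavulanate high control wells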); settings: CCF4 FRET ratio, counterscreen, at 4.98 µM, hits give high values

| SMILES | inhibition |
| --- | --- |
| Cc1cccc(NC(=O)c2nc(S(=O)(=O)Cc3ccccc3)ncc2Cl)c1 | 43.9% (active) |
| O=[N+]([O-])c1ccc(N/N=C/c2ccccc2)cc1 | 20% (active) |
| COC(=O)Cc1cc(=O)oc2c(C)c(O)ccc12 | 28.6% (active) |
| Cc1cccc(CS(=O)(=O)c2ncc(Cl)c(C(=O)Nc3ccc(F)cc3)n2)c1 | 31.5% (active) |
| COc1ccc(OC)c(N=Cc2c(O)[nH]c3ccccc23)c1 | 59.3% (active) |
| COc1ccc(-c2nc3cnccn3c2NC2CCCCC2)cc1-c1cccc(Cl)c1 | 49.6% (active) and 50.5% (active) |
| Oc1ccc2ccc3cccc[n+]3c2c1 | 32.6% (active) |
| COc1ccccc1CSc1ncc(-c2ccc([N+](=O)[O-])cc2)[nH]1 | 21.9% (active) |
| COc1ccc(-c2cc(C(F)(F)F)nc(S(C)(=O)=O)n2)cc1OC | 14.4% (active) |
| CNC(=S)N/N=C/c1ccc(OCc2ccccc2)c(Br)c1 | 52.8% (active) |
| Cc1cc2oc3ccc(NCCC4CCCN4C)cc3c(=O)c2cc1C (stereo not given) | 38.5% (active) |

test system: transactivating tegument protein VP16 (Human herpesvirus 1); assay: VP16 transactivation reporter inhibitors, counter-screen for SRC2 inhibitor project, cell-based, luminescence, single concentration (AID 652007; in the data active means inhibition above about 36%); settings: cell-based VP16 transactivation luciferase reporter, at 8.9 µM, hits give high values

| SMILES | inhibition |
| --- | --- |
| CC(=O)Nc1ccc(S(=O)(=O)Nc2ccc(N3CCCCC3)cc2)cc1 | -15.4% |
| Cc1cccc(NC(=O)c2nc(S(=O)(=O)Cc3ccccc3)ncc2Cl)c1 | 38.7% (active) |
| Cc1cccc(CS(=O)(=O)c2ncc(Cl)c(C(=O)Nc3ccc(F)cc3)n2)c1 | 69.8% (active) |

biological target: Nuclear receptor coactivator 2 (Homo sapiens) (UniProt Q15596); assay: SRC2 coactivator transcriptional activity inhibitors, confirmation, cell-based, luminescence, HEK293, triplicate (AID 652008;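 active means mean inhibition above 46.5%, the solvent-only control mean plus 3 SD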;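 further: 0% = DMSO-treated cells and 100% = Gossypol at 36 µM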); settings: HEK293 GAL4-SRC2 luciferase reporter, at 8.9 µM, hits give high values
Sequence (Q15596 whole entry, looked up, the tested form may be a part): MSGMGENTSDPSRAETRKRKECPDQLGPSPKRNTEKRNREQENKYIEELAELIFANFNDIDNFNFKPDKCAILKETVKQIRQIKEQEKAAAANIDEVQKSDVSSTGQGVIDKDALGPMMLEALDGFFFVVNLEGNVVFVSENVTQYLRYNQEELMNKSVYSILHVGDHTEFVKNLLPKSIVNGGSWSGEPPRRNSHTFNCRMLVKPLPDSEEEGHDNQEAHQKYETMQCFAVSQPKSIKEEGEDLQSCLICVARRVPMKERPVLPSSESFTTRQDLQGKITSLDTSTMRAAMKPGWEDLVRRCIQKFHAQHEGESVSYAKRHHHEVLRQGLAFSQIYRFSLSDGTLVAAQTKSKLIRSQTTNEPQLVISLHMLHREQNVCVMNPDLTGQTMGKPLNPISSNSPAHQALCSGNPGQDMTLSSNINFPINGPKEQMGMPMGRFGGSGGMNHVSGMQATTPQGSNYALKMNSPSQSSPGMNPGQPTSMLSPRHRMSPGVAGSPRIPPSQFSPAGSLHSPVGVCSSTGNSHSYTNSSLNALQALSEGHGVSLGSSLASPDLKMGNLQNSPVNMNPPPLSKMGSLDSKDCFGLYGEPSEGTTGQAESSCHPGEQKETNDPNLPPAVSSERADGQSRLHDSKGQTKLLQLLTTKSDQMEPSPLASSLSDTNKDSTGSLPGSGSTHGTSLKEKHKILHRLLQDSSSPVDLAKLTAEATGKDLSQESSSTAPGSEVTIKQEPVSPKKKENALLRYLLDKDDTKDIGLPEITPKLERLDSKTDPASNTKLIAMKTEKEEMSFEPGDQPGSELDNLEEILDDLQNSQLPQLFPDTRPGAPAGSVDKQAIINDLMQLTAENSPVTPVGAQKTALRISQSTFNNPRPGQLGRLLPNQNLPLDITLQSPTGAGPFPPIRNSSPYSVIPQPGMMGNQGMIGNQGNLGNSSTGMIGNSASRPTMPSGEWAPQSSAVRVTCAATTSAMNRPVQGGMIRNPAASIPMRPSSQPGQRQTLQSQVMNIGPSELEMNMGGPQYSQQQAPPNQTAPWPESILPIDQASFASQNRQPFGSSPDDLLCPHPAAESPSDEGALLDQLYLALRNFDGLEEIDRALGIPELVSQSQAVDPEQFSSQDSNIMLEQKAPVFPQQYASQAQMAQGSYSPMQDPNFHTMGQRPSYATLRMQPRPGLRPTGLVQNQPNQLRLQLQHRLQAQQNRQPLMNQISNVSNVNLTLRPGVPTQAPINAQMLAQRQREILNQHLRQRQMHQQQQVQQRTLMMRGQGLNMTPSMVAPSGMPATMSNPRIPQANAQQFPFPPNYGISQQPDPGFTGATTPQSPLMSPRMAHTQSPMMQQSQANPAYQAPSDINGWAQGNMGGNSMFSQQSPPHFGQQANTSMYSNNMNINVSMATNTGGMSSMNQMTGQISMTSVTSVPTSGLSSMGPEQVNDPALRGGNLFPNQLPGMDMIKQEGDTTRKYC

| SMILES | inhibition |
| --- | --- |
| CC(=O)Nc1ccc(S(=O)(=O)Nc2ccc(N3CCCCC3)cc2)cc1 | 14.9% |
| Cc1cccc(NC(=O)c2nc(S(=O)(=O)Cc3ccccc3)ncc2Cl)c1 | 44.1% |
| Cc1cccc(CS(=O)(=O)c2ncc(Cl)c(C(=O)Nc3ccc(F)cc3)n2)c1 | 80.6% (active) |

test system: not listed separately; assay: compounds interfering with TAMRA-BSA probe, counter-screen for TCR-CD3 interaction inhibitor project, biochemical, fluorescence, TAMRA-labeled BSA (AID 652035; in the data active means inhibition above about 23%;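 further: 0% = buffer low control and 100% = reference high control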); settings: TAMRA-labeled BSA probe fluorescence counterscreen; at 9.4 µM; hits give high values

| SMILES | inhibition |
| --- | --- |
| NS(=O)(=O)c1ccc(NC(=O)COC(=O)c2c3c(nc4ccccc24)/C(=C\c2ccc4c(c2)OCO4)CCC3)cc1 | 5.98% |
| CC(=N\NC(=O)c1cc(Br)ccc1O)/C(=N/O)C(=O)Nc1ccccc1 | -21.4% |
| COc1cccc2c1C(=O)c1c(O)c3c(c(O)c1C2=O)CC(O)(C(C)=NNC(=O)c1ccc(Cl)c(Cl)c1)CC3OC1CC(N)C(O)C(C)O1 (stereo not given) | 159% (active) |

test system: T-cell receptor (TCR)-CD3 interaction, human; assay: TCR-CD3 interaction inhibitors, retest, confirmation, biochemical, fluorescence, TAMRA-labeled TCR probe (AID 652036; in the data active means inhibition above about 19%); settings: TAMRA-labeled TCR probe fluorescence binding assay; at 9.4 µM; hits give high values

| SMILES | inhibition |
| --- | --- |
| NS(=O)(=O)c1ccc(NC(=O)COC(=O)c2c3c(nc4ccccc24)/C(=C\c2ccc4c(c2)OCO4)CCC3)cc1 | 15.7% |
| CC(=N\NC(=O)c1cc(Br)ccc1O)/C(=N/O)C(=O)Nc1ccccc1 | 16.5% |
| COc1cccc2c1C(=O)c1c(O)c3c(c(O)c1C2=O)CC(O)(C(C)=NNC(=O)c1ccc(Cl)c(Cl)c1)CC3OC1CC(N)C(O)C(C)O1 (stereo not given) | 126% (active) |

biological target: (Lyso)-N-acylphosphatidylethanolamine lipase (Mus musculus) (UniProt Q8VD66); assay: ABHD4 inhibitors, retest, confirmation, biochemical, fluorescence polarization, mouse (AID 720658;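 active means mean inhibition across replicates above the hit cutoff set in the primary screen, cut at about 30% in these data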); settings: purified mABHD4, FP-Rh probe fluorescence polarization; at 8.92 µM; hits give high values
Procedure, shortened: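 Test system: wild-type mouse ABHD4. Medium: HEPES-saline buffer with 0.01% Pluronic F-127. Doses: single nominal compound dose 8.92 µM, 0.89% DMSO final. Timing: pre-incubation 45 min, probe exposure 60 min, 25 °C. Technique: FP readout, ex 525 nm, em 598 nm. Control set: S159A mutant ABHD4 plus DMSO as 100%, wild-type plus DMSO 0%.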

Sequence of (Lyso)-N-acylphosphatidylethanolamine lipase (Mus musculus) (Q8VD66 whole entry, looked up): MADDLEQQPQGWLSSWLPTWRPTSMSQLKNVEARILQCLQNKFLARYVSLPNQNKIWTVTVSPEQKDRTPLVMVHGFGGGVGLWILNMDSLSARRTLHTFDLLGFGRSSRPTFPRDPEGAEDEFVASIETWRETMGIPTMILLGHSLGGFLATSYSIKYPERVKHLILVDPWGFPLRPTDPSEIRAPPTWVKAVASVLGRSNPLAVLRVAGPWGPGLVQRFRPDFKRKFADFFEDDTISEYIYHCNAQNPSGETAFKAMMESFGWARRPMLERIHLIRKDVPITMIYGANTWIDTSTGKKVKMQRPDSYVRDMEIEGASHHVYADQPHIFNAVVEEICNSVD

| SMILES | inhibition |
| --- | --- |
| O=Nc1c(O)cc(O)c2ccccc12 | 11.7% |
| CC[C@@H]1Cc2cc(O)ccc2C2=C1c1ccc(O)cc1C[C@H]2CC | 31% (active) |
| COc1ccccc1C1=Nc2cccc3cccc(c23)N1 | 60.5% (active) |
| COc1cccc(/C=N/Nc2ccc(S(=O)(=O)Nc3ccccc3C(=O)O)cc2[N+](=O)[O-])c1O | 67.4% (active) |
| Brc1ccccc1C1Nc2cccc3cccc(c23)N1 | 42.5% (active) |
| CCOC(=O)C1Nc2ccc(C(F)(F)F)cc2C2C=CCC12 (stereo not given) | 24.3% |
